This note sets out measurements from ChEMBL document CHEMBL4014350, “Alkoxyurea-Based Histone Deacetylase Inhibitors Increase Cisplatin Potency in Chemoresistant Cancer Cell Lines” (J Med Chem, 2017).

The subject of experiment [1] is CAL-27. The experiment can be described thus: Potentiation of 0.316 uM cisplatin-induced cytotoxicity against human CAL27 cells assessed as decrease in cell viability by measuring combination index at 1500 uM preincubated for 48 hrs followed by cisplatin treatment measured after 72 hrs by MTT assay. Type of experiment: functional. The conditions noted are these: in the assay text read “at 1500 nM” for “at 1500 uM”. The method, boiled down: (§1)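 Cal27 and cisplatin-resistant Cal27CisR cells were preincubated with the HDAC inhibitor for 48 h, then given cisplatin in combination. Viability was read by MTT after 72 h. The combination index was computed by the Chou–Talalay method: CI > 1 is antagonism, CI = 1 is additive, and CI < 0.9 is synergism. Points with fraction affected below 0.20 were flagged.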
On the technique in general: Tetrazolium dyes change colour on reduction, which living cells bring about.

Experiment [2] has as its target T1, Histone deacetylase 1/6 (Homo sapiens) (UniProt Q13547+Q9UBN7). The experiment can be described thus: Inhibition of HDAC1/HDAC6 in human Cal27CisR cells assessed as potentiation of 10 uM cisplatin-induced cytotoxicity by measuring combination index at 1000 nM preincubated for 48 hrs followed by cisplatin treatment measured after 72 hrs by MTT assay.
In experiment [3] the target is T1, Histone deacetylase 1/6 (Homo sapiens). The experiment can be described thus: Inhibition of HDAC1/HDAC6 in human Cal27CisR cells assessed as potentiation of 1 uM cisplatin-induced cytotoxicity by measuring combination index at 2000 uM preincubated for 48 hrs followed by cisplatin treatment measured after 72 hrs by MTT assay. The class given is cell-based. In a few lines:
(§2)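 Cal27CisR cells preincubated 48 h with the HDAC inhibitor, then exposed to cisplatin for 72 h. Viability read by MTT. Combination index calculated by the Chou–Talalay method: CI > 1 antagonism, CI = 1 additive, CI < 0.9 synergism. Points with fraction affected below 0.20 are flagged. Values are the mean of three experiments.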

For experiment [4] the target is unchanged. The experiment can be described thus: Inhibition of HDAC1/HDAC6 in human Cal27CisR cells assessed as potentiation of 5 uM cisplatin-induced cytotoxicity by measuring combination index at 1500 uM preincubated for 48 hrs followed by cisplatin treatment measured after 72 hrs by MTT assay. The class given is cell-based. The method, boiled down: as §1
Experiment [5] has the same target. The experiment can be described thus: Inhibition of HDAC1/HDAC6 in human Cal27CisR cells assessed as potentiation of 1 uM cisplatin-induced cytotoxicity by measuring combination index at 1000 uM preincubated for 48 hrs followed by cisplatin treatment measured after 72 hrs by MTT assay. The class given is cell-based. The method, boiled down:
as §2

Experiment [6] shares this target. The experiment can be described thus: Inhibition of HDAC1/HDAC6 in human Cal27CisR cells assessed as potentiation of 20 uM cisplatin-induced cytotoxicity by measuring combination index at 900 nM preincubated for 48 hrs followed by cisplatin treatment measured after 72 hrs by MTT assay.
Experiment [7] has the same target. The experiment can be described thus: Inhibition of HDAC1/HDAC6 in human Cal27CisR cells assessed as potentiation of 3.16 uM cisplatin-induced cytotoxicity by measuring combination index at 900 nM preincubated for 48 hrs followed by cisplatin treatment measured after 72 hrs by MTT assay.
The target is the same in experiment [8]. Description: Inhibition of HDAC1/HDAC6 in human Cal27CisR cells assessed as potentiation of 20 uM cisplatin-induced cytotoxicity by measuring combination index at 1500 nM preincubated for 48 hrs followed by cisplatin treatment measured after 72 hrs by MTT assay.
Experiment [9] relates to CAL-27. The experiment can be described thus: Potentiation of 0.316 uM cisplatin-induced cytotoxicity against human CAL27 cells assessed as decrease in cell viability by measuring combination index at 700 nM preincubated for 48 hrs followed by cisplatin treatment measured after 72 hrs by MTT assay.
The target in experiment [10] is T1, Histone deacetylase 1/6 (Homo sapiens). Description: Inhibition of HDAC1/HDAC6 in human Cal27CisR cells assessed as potentiation of 20 uM cisplatin-induced cytotoxicity by measuring combination index at 1000 nM preincubated for 48 hrs followed by cisplatin treatment measured after 72 hrs by MTT assay.
The subject of experiment [11] is CAL-27. Description: Potentiation of 1 uM cisplatin-induced cytotoxicity against human CAL27 cells assessed as decrease in cell viability by measuring combination index at 1000 uM preincubated for 48 hrs followed by cisplatin treatment measured after 72 hrs by MTT assay. The class given is functional. As to conditions: in the assay text read “at 1000 nM” for “at 1000 uM”. In a few lines:
as §1

The subject of experiment [12] is CAL-27. Description: Potentiation of 2 uM cisplatin-induced cytotoxicity against human CAL27 cells assessed as decrease in cell viability by measuring combination index at 1000 uM preincubated for 48 hrs followed by cisplatin treatment measured after 72 hrs by MTT assay. The class given is functional. The conditions noted are these: in the assay text read “at 1000 nM” for “at 1000 uM”. The method, boiled down:
(§3)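 HDAC inhibitor was added 48 h before cisplatin, then cells were exposed to cisplatin for 72 h and viability was read by MTT assay. Combination index was computed by the Chou–Talalay method: CI > 1 is antagonism, CI = 1 additive, CI < 0.9 synergism. Points with fraction affected below 0.20 were flagged.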

The target in experiment [13] is T1, Histone deacetylase 1/6 (Homo sapiens). Description: Inhibition of HDAC1/HDAC6 in human Cal27CisR cells assessed as potentiation of cisplatin-induced apoptosis at 1 uM preincubated for 48 hrs followed by cisplatin treatment for 6 hrs measured after 24 hrs by propidium iodide dye-based flow cytometry (reference value: 20.3%). The class given is cell-based. On the set-up: scale not given: the % may be the effect or the level left. Background: In flow cytometry, cells or beads pass a laser one at a time.

The subject of experiment [14] is CAL-27. Description: Potentiation of 0.5 uM cisplatin-induced cytotoxicity against human CAL27 cells assessed as decrease in cell viability by measuring combination index at 1500 uM preincubated for 48 hrs followed by cisplatin treatment measured after 72 hrs by MTT assay. Type of experiment: functional. In a few lines: as §1
Experiment [15] relates to CAL-27. The experiment can be described thus: Potentiation of 0.316 uM cisplatin-induced cytotoxicity against human CAL27 cells assessed as decrease in cell viability by measuring combination index at 1000 uM preincubated for 48 hrs followed by cisplatin treatment measured after 72 hrs by MTT assay. As to conditions: in the assay text read “at 1000 nM” for “at 1000 uM”. Type of experiment: functional. The method, boiled down:
as §1

Experiment [16] relates to CAL-27. The experiment can be described thus: Potentiation of 5 uM cisplatin-induced cytotoxicity against human CAL27 cells assessed as decrease in cell viability by measuring combination index at 2000 uM preincubated for 48 hrs followed by cisplatin treatment measured after 72 hrs by MTT assay. Type of experiment: functional. The conditions noted are these: in the assay text read “at 2000 nM” for “at 2000 uM”. In a few lines: as §3

Experiment [17] relates to CAL-27. Description: Potentiation of 0.5 uM cisplatin-induced cytotoxicity against human CAL27 cells assessed as decrease in cell viability by measuring combination index at 1000 uM preincubated for 48 hrs followed by cisplatin treatment measured after 72 hrs by MTT assay. Type of experiment: functional. The method, boiled down: as §1
The subject of experiment [18] is CAL-27. Description: Potentiation of 0.316 uM cisplatin-induced cytotoxicity against human CAL27 cells assessed as decrease in cell viability by measuring combination index at 500 nM preincubated for 48 hrs followed by cisplatin treatment measured after 72 hrs by MTT assay.
Experiment [19] concerns CAL-27. The experiment can be described thus: Potentiation of cisplatin-induced apoptosis in human CAL27 cells at 0.5 uM preincubated for 48 hrs followed by cisplatin treatment for 6 hrs measured after 24 hrs by propidium iodide dye-based flow cytometry (reference value: 21.8%). Type of experiment: functional.

T1 sequence (Q13547 whole entry, looked up): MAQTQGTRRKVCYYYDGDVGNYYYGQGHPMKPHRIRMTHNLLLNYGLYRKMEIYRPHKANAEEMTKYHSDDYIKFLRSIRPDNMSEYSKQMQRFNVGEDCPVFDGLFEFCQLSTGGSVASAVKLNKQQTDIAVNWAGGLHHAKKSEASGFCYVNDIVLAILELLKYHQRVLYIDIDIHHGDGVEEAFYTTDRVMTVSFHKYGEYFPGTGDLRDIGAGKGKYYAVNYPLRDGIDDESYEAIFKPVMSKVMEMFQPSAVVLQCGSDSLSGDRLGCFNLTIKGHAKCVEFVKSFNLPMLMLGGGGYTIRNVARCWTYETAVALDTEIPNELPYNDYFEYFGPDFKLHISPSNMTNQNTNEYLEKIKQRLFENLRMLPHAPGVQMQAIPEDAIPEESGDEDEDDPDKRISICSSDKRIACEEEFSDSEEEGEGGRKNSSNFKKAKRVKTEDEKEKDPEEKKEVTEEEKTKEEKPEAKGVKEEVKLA
T1 sequence (Q9UBN7 whole entry, looked up): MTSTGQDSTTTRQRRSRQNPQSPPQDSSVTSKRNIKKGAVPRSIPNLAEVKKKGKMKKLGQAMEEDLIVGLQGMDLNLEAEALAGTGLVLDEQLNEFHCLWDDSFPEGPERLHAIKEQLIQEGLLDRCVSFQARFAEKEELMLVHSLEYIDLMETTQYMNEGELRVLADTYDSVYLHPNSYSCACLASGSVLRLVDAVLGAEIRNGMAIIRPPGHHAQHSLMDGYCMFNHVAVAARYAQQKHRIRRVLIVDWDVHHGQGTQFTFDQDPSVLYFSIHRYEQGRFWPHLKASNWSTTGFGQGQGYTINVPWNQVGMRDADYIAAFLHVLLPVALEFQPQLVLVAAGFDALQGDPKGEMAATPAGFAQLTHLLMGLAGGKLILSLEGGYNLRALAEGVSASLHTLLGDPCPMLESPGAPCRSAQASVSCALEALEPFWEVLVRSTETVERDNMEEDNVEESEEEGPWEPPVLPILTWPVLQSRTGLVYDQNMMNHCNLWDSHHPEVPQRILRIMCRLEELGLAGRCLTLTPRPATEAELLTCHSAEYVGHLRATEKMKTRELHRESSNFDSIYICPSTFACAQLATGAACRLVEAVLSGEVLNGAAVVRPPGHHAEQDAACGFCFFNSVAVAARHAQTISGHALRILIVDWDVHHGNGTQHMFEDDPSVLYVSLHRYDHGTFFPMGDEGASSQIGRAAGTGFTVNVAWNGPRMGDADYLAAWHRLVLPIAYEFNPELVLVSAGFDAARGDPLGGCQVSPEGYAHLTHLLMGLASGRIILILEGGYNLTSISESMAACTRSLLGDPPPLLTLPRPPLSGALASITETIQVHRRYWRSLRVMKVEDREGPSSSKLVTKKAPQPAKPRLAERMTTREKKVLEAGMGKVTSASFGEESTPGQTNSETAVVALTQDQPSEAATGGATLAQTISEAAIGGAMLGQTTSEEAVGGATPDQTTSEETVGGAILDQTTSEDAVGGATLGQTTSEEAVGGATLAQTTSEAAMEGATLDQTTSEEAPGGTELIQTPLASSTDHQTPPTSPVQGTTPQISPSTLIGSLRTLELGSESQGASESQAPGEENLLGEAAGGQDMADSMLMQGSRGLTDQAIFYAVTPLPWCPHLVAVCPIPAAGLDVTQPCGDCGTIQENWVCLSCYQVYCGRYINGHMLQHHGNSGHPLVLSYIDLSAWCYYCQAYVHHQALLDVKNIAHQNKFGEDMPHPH

Turning to `COc1cc(NC(=O)NOCCCCCC(=O)NO)c2ncccc2c1`, the CI in experiment [1] was determined as 0.82; in experiment [2] it was 0.49; in experiment [3], 0.82; in [4], 0.47; in experiment [5], 0.85; in experiment [6], 0.49. Besides, the CI in experiment [7] was 0.79; in experiment [8], 0.62; in experiment [9] it was less than 0.2; in [10] it was 0.48; in experiment [11], 0.5; in experiment [12], 0.41. Further, the CI in [14] turned out to be 0.74; in experiment [15] it was 0.77; in experiment [16], 0.66; in experiment [17], 0.67. Also, the Activity in experiment [13] worked out at 56.3%.
For the molecule `COc1cc(NC(=O)NOCCCCCC(=O)NO)c2nccc(C)c2c1`, the CI in [18] was less than 0.2.
With `COc1cc(NC(=O)NOCCCCCC(=O)NO)c2nc(OC)cc(C)c2c1`, the Activity in experiment [19] is 33.3%.
